Screening data as filed in PubChem BioAssay.
In the library only some 2.1% were active in any assay of this set; here they are far more common.
DENV2 CPE rescue – inhibitors of DENV2 cytopathic effect, primary screen, cell-based, plate reader, single concentration; AID 651640, 2012; 350,000 compounds, 1.7% hits; DENV2-infected cells, cytopathic effect rescue; CPE inhibition, % at 9.99 µM; in the data active = CPE inhibition above about 20%, passing the limit was not always enough; tested in BHK-21 cells;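 also: 0% = median of neutral control wells and 100% = median of positive control wells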
Statin myotox sup – suppressors of statin myotoxicity in C2C12 myotubes, primary screen, cell-based, single point, plate reader | C2C12 myotubes + simvastatin, ATP luminescence, 48 h; scaled: DMSO 0, geranylgeraniol control 100 | rescue of ATP level, % at 7.49 µM | 330,000 compounds, 0.78% hits;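 active = mean ATP rescue above about 67%, or every replicate alone reaching that limit, limit read from the data, passing the limit was not always enough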;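 also: myotubes were challenged with 10 µM simvastatin during compound exposure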
XiGFP reactiv – activators of inactive X chromosome reactivation, primary screen, imaging, XiGFP fibroblasts, GFP high-content imaging, set 2 | XiGFP mouse fibroblasts, % GFP-positive cells imaging, 3 d; cells co-treated with 5-aza-dC sensitizer; scaled so ellipticine positive control = 100% | activation, % at 7.58 µM | 360,000 compounds, 0.055% hits | AID 743238, 2013;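 active = mean normalized replicate activation at least 10% and every replicate at or above 10%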;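 also: 0% = median of on-plate neutral control wells and 100% = ellipticine 6 µM median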
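assay system = SV40-immortalized XiGFP fibroblast cells, line 68-5-11 | buffer or medium = DMEM plus 5-aza-dC sensitizer | doses = single-point pinned compound dosing | times = 3-day compound exposure, then 15 min fixation at room temperature | benchmarks = positive control ellipticine, 6 µM final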
Cneo AK release – Cryptococcus neoformans cell lysis inducers, primary screen, AK release luminescence, single concentration. AID 651654, 2012. 360,000 compounds, 0.2% hits. lysis activity, % at 15 µM. C. neoformans lysis, adenylate kinase release luminescence, 4 h; normalised: neutral wells 0, clomiphene wells 100;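 active = mean lysis activity across replicates of at least 80%, whatever share of replicates individually reach that level; inactive = mean lysis activity below 80%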
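Test system: log-phase Cryptococcus neoformans yeast cells; Quantity: yeast cell density of 5 × 10^6 cells/mL; Buffer or medium: YPD; Doses: single compound concentration per well; Timing: 4 h at 37 °C static, read 1 h later; Measured by: AK luminescence; Read-out basis: lysis from increased AK signal; Control set: Clomiphene as positive control.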
* hit, by the source's call; / = no result shown.

SMILES | DENV2 CPE rescue | Statin myotox sup | XiGFP reactiv | Cneo AK release
CSc1ccc(/C=C/C(=O)OCC(=O)N2CCN(S(=O)(=O)c3ccc(C)cc3C)CC2)cc1 | 25* | 4 | 0 | -1
C[C@@H]1CCCCO[C@@H](CN(C)C(=O)Nc2ccc3c(c2)OCO3)[C@H](C)CN([C@H](C)CO)C(=O)c2cc(NS(=O)(=O)c3ccc(Cl)cc3)ccc2O1 | 6 | / | 0 | 3
CN(C)c1ccc(N=C/C=C2\N(C)c3ccccc3C2(C)C)cc1 | / | -11 | / | 0
C[C@H]1CN([C@@H](C)CO)C(=O)c2cc(C3=CCCCC3)cnc2O[C@H]1CN(C)C(=O)c1ccncc1 | 0 | 12 | -1 | 6
O=C(Nc1ccccc1)N1CCc2c([nH]c3ccccc23)C1C(F)(F)F (stereo unspecified) | 1 | / | 0 | 1
COc1ccc(Cl)cc1N1C(=O)CC(N2CCN(S(=O)(=O)c3ccccc3F)CC2)C1=O (stereo unspecified) | 37* | -1 | 0 | 3
C=CCc1ccc(OCCCNCc2ccccc2)c(OC)c1 | 43* | 6 | 0 | 0
CC(Oc1ccc(Cl)cc1Cl)C(=O)NCCCN1CCOCC1 (stereo unspecified) | 62* | 9 | 0 | 0
COc1ccc(-c2cn(CC[C@@H]3CC[C@H](NC(=O)Nc4ccc(F)cc4)[C@H](CO)O3)nn2)cc1 | 95* | / | 1 | /
Cn1c(-c2sc3cc(C(F)(F)F)cnc3c2-c2cccnc2)n[nH]c1=S | / | 139* | / | 1
C[C@@H]1CN([C@H](C)CO)S(=O)(=O)c2ccc(/C=C/c3ccccc3)cc2O[C@H]1CN(C)C | 20 | -6 | 0 | 2
Cc1ccc(S(=O)(=O)Cc2ccccc2Cl)cc1 | 29* | / | 0 | /
C[C@@H]1CN([C@@H](C)CO)C(=O)c2cccc(NC(=O)Nc3ccc4c(c3)OCO4)c2O[C@H]1CN(C)Cc1ccc2c(c1)OCO2 | 22* | -15 | 0 | -3
CCCNC(=O)N1[C@H](CO)[C@H](c2ccc(C3=CCCC3)cc2)[C@@H]1CNC(C)=O | -11 | -3 | 0 | -1
CC(=O)N[C@@H]1C[C@@H]2O[C@H](CO)CC[C@@H]2O[C@@H]1CCc1ccc(C#CC2(O)CCCC2)cc1 | 21* | / | / | /
COc1ccc(S(=O)(=O)N(C)C[C@H]2Oc3c(NC(=O)CCCCCC(=O)Nc4ccccc4N)cccc3C(=O)N([C@@H](C)CO)C[C@@H]2C)cc1 | 32* | / | 0 | /
C[C@@H]1CN([C@H](C)CO)C(=O)c2cc(NC(=O)CCC(F)(F)F)ccc2O[C@@H](C)CCCCO[C@@H]1CN(C)C(=O)CCC(F)(F)F | -11 | / | 0 | 6
O=[N+]([O-])c1ccc(O)c(/C=N/NC(=S)Nc2ccc(Cl)cc2Cl)c1 | -3 | / | 0 | -2
COc1ccc(CNc2nc3c(c(=O)n(Cc4ccc(Br)cc4)c(=O)n3C)n2C)cc1 | / | 98* | / | -12
COc1ccc(N(Cc2cc(=O)[nH]c3ccccc23)C(=O)c2ccco2)cc1 | / | 135* | / | 2
CCCC/C=C/C(NC(=O)CCc1ccccc1)c1ccccc1 (stereo unspecified) | 12 | -3 | 1 | 0
O=C(NC1CCCc2c1cnn2-c1ccccc1F)c1ccncc1 (stereo unspecified) | 25* | -9 | 0 | 0
Cc1noc(C)c1NC(=O)Nc1ccc2c(c1)C(=O)N([C@@H](C)CO)C[C@H](C)[C@@H](CN(C)Cc1ccccc1)O2 | 29* | -15 | 0 | -4
O=C(Nc1ccc2c(c1)[C@H]1C[C@H](CC(=O)N3CCCCC3)O[C@@H](CO)[C@H]1O2)NC1CCCCC1 | / | / | 0 | /
COc1ccc(C2NC(c3ccc(OC)c(OC)c3OC)C(C)C(=O)C2C)c(OC)c1OC (stereo unspecified) | / | 86* | / | -1
SMILES | DENV2 CPE rescue | Statin myotox sup | XiGFP reactiv | Cneo AK release
O=C(CCNC(=O)c1ccco1)Nc1ccc(Cl)cc1F | 28* | -1 | 0 | 14
Nc1c(/C=C2/C=CC(=O)C(O)=C2)c(=O)nc2sc(CC(=O)N3CCOCC3)nn12 | 31* | 4 | 0 | 2
CC(C)OC(=O)N(C)C[C@@H]1OCc2cn(nn2)CCCC(=O)N([C@@H](C)CO)C[C@@H]1C | 11 | -7 | 0 | 6
COc1ccc(-c2ccc([C@@H]3[C@H](CO)N4CCCCN(C(=O)NC(C)C)C[C@@H]34)cc2)cc1 | 64* | -5 | 0 | -2
C[C@@H]1CCCCO[C@H](CN(C)Cc2ccccc2)[C@@H](C)CN([C@H](C)CO)C(=O)c2cc(NS(=O)(=O)c3cccs3)ccc2O1 | -6 | / | 0 | -2
COc1cccc(CNC(=O)C[C@H]2C=C[C@H](NC(=O)C3CCOCC3)[C@@H](CO)O2)c1 | 21* | 2 | 0 | 5
CN1C(=O)c2cc(NC(=O)c3cccc(F)c3)ccc2OC[C@H]2O[C@H](CC(=O)Nc3ccccc3)CC[C@@H]21 | 1 | -5 | 0 | 0
C[C@@H]1CN([C@@H](C)CO)C(=O)c2cc(NS(=O)(=O)c3ccccc3)ccc2O[C@H]1CN(C)C(=O)Nc1cccc2ccccc12 | 27* | 15 | 0 | 1
CO[C@@H]1CN(C)C(=O)c2cc(NC(=O)CC(F)(F)F)ccc2OC[C@H](C)N(C(=O)C2CC2)C[C@H]1C | 0 | / | 0 | /
CCOC(=O)[C@@H]1[C@H]2COc3ccc(Br)cc3[C@H]2N2C(=O)N(c3ccc(C)cc3)C(=O)[C@]12C | 4 | -3 | 0 | 2
C#CCOCCOCCOCCNc1nc(N2CCN(C(=O)[C@H](CCCN=C(N)N)n3cc(C(N)[C@@H](C)CC)nn3)CC2)nc(N2CCN(C(=O)[C@H](CC(N)=O)n3cc([C@@H](N)CC(N)=O)nn3)CC2)n1 (stereo partly specified) | -5 | 2 | 0 | 1
O=C(Nc1ccccc1)N1CCCCN2[C@@H](CO)[C@@H](c3ccc(C#CC4CC4)cc3)[C@@H]2C1 | -10 | / | 0 | 4
C[C@@H]1CN([C@@H](C)CO)C(=O)Cc2cc(NC(=O)C3CC3)ccc2O[C@@H]1CN(C)S(=O)(=O)c1ccccc1 | 2 | 0 | -1 | 0
O=[N+]([O-])c1ccc(/C=N/NC(=S)Nc2ccc(Cl)cc2Cl)s1 | 6 | -39 | 13* | -6
C[C@@H]1CN([C@H](C)CO)C(=O)c2ccccc2-c2ccccc2CO[C@H]1CN(C)S(=O)(=O)c1cccc(C#N)c1 | -3 | / | 0 | 95*
CCCN(C)C[C@@H]1Oc2ncc(C#CC3CC3)cc2C(=O)N([C@@H](C)CO)C[C@@H]1C | / | 53 | 0 | /
CO[C@H]1CN(C)C(=O)c2ccc(NC(=O)Cc3ccccc3)cc2OC[C@@H](C)N(CC2CC2)C[C@H]1C | -4 | -11 | 0 | -2
C[C@@H]1CN([C@H](C)CO)C(=O)c2cccc(NC(=O)C3CC3)c2O[C@H]1CN(C)S(=O)(=O)c1cccs1 | 34* | -12 | 0 | 1
C[C@@H]1CCCCO[C@@H](CN(C)C(=O)c2ccccc2)[C@H](C)CN([C@@H](C)CO)C(=O)c2cc(NC(=O)C3CCCCC3)ccc2O1 | 71* | 8 | 0 | 0
CC1(Cc2ccc(Cl)cc2)C(=O)Nc2ccc(-c3cccnc3)cc21 (stereo unspecified) | 8 | 116* | 0 | 0
